Test results: ChEMBL document CHEMBL3108685, “Exploring the chemical space of G-quadruplex binders: discovery of a novel chemotype targeting the human telomeric sequence” (J Med Chem, 2013)
The source made the active and inactive calls. No cut-off for these calls is given here.

How the values were obtained:
Homo sapiens [1] = species on record: Homo sapiens; assay: Binding affinity to human kit1 G-quadruplex DNA assessed as change in melting temperature at 10 uM by FRET assay
Outline: (§1)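 FRET melting: target oligos labelled 5′-DABCYL / 3′-fluorescein, 0.25 μM, with ligand in 50 mM potassium buffer (10 mM LiOH, 50 mM KCl, pH 7.4). Samples denatured at 95 °C for 5 min, cooled slowly overnight, then ramped to 90 °C and back to 30 °C at 0.2 °C/min. Excitation 488 nm, emission 520 nm. Tm taken from first derivative; at least three repeats, errors ±0.2 °C.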

Homo sapiens [2] = species on record: Homo sapiens; assay: Binding affinity to human TBA G-quadruplex DNA assessed as change in melting temperature at 10 uM by FRET assay; outline: as §1
Homo sapiens [3] = species on record: Homo sapiens; assay: Binding affinity to human c-myc G-quadruplex DNA assessed as change in melting temperature at 10 uM by FRET assay; outline: as §1
Homo sapiens [4] = species on record: Homo sapiens; assay: Binding affinity to human kit2 G-quadruplex DNA assessed as change in melting temperature at 10 uM by FRET assay; outline: as §1
HT-29 [5] = assay: Induction of apoptosis in human HT-29 cells assessed as late apoptotic cells at 2 uM measured on day 5 by Annexin V/propidium iodide staining-based flow cytometric analysis (reference value: 10%); assay type: functional
BJ [6] = assay: Cytotoxicity against human BJ cells expressing human TERT assessed as cell viability up to 3 uM after 4 days by MTT assay; assay type: cell-based; conditions: 96 h
Outline: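 BJ-hTERT cells seeded at 3 × 10^3 per well and treated 24 h later with 0, 1, 2 or 3 μM for 4 days. MTT (5 mg/mL stock in PBS) added, followed by 4 h at 37 °C. Formazan dissolved in isopropanol and OD read at 540 nm. Mean ± SD of three experiments.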

Homo sapiens [7] = species on record: Homo sapiens; assay: Binding affinity to human Tel24 G-quadruplex DNA assessed as change in melting temperature up to 20 uM by FRET assay; outline: as §1
HT-29 [8] = assay: Cytotoxicity against human HT-29 cells assessed as inhibition of cell survival after 4 days by clonogenic assay; assay type: functional, cell-based
Outline: (§2)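 Cells seeded at 5 × 10^2 per 60 mm dish and treated 24 h later across a dose series for 4 days, then colony formation scored. Surviving fraction = treated/control absolute survival. IC50 from dose–response. Mean ± SD of three independent experiments.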

Homo sapiens [9] = species on record: Homo sapiens; assay: Displacement of thiazole orange from human Tel24 G-quadruplex DNA up to 28 uM by fluorescent intercalator displacement assay
Outline: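 Tel24 unlabelled (0.6 μM) preloaded with thiazole orange (1.2 μM) in 10 mM Tris, 50 mM KCl, pH 7.4. Ligand added in increasing amounts and fluorescence emission followed. Displacement % = 100 − (F/F0 × 100), with F0 the signal before ligand, plotted against concentration. At least three repeats, each in triplicate.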

Homo sapiens [10] = species on record: Homo sapiens; assay: Binding affinity to human Tel24 G-quadruplex DNA at 2:1 ligand/DNA ratio by NMR analysis
BJ [11] = assay: Induction of telomere dysfunction induced foci in human BJ cells expressing SV40 early protein HELT assessed as increase in gamma H2AX/TRF1 co-localization at 1 uM by deconvolution microscopy relative to control; assay type: functional
Outline: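 BJ-HELT fibroblasts given 1 μM, then double immunofluorescence for γH2AX and TRF1 with DAPI, imaged by deconvolution microscopy. In a single plane, 30 γH2AX-positive cells scored; cells with at least four γH2AX/TRF1 colocalizations counted as TIF-positive. Mean TIFs per nucleus also scored. Mean ± SD, three experiments.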

HeLa = assay: Cytotoxicity against human HeLa cells assessed as inhibition of cell survival after 4 days by clonogenic assay; assay type: functional, cell-based; outline: as §2
HT-29 [12] = assay: Cell cycle arrest in human HT-29 cells assessed as accumulation at subG1 phase at 2 uM by […]propidium iodide staining-based flow cytometric analysis; assay type: functional; conditions: TDE = time-dependent effect
Outline: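 HT29 cells cultured with or without 2 μM and sampled on days 4, 5 and 6. Cells fixed in 70% ethanol, stained 30 min at room temperature in the dark with PI (50 μg/mL) plus RNase A, and analysed by flow cytometry (20000 events). Sub-G1 fraction taken as the apoptotic measure.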

Homo sapiens [13] = species on record: Homo sapiens; assay: Binding affinity to human Tel24 G-quadruplex DNA assessed as change in melting temperature at 10 uM by FRET assay; outline: as §1
BJ [14] = assay: Induction of DNA damage response in human BJ cells expressing human TERT assessed as phosphorylation of gamma H2AX at 1 uM after 24 hrs by DAPI staining-based immunofluorescence analysis; assay type: cell-based
Outline: (§3)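 BJ-HELT and BJ-hTERT fibroblasts grown in D-MEM with 10% FCS and 2 mM glutamine, exposed to 1 μM for 24 h. Cells fixed in 2% formaldehyde, permeabilized with 0.25% Triton X-100, stained with anti-γH2AX plus FITC secondary, and counterstained with DAPI. 200 cells scored on triplicate slides. Mean ± SD of at least three experiments.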

BJ [15] = assay: Induction of DNA damage response in human BJ cells expressing SV40 early region protein HELT assessed as phosphorylation of gamma H2AX at 1 uM after 24 hrs by DAPI staining-based immunofluorescence analysis relative to control; assay type: functional; outline: as §3
HT-29 [16] = assay: Induction of apoptosis in human HT-29 cells assessed as early apoptotic cells at 2 uM measured on day 5 by Annexin V/propidium iodide staining-based flow cytometric analysis (reference value: 4%); assay type: functional
U2OS = assay: Cytotoxicity against human U2OS cells assessed as inhibition of cell survival after 4 days by clonogenic assay; assay type: functional, cell-based; outline: as §2
Homo sapiens [17] = species on record: Homo sapiens; assay: Binding affinity to human Tel24 G-quadruplex DNA assessed as change in DNA topology by CD spectroscopic analysis
Outline: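 CD spectra recorded at 25 °C, 220–320 nm, on annealed Tel24 (40 μM) with or without an excess of ligand. Buffer 10 mM Tris-HCl, 50 mM KCl, pH 7.4; 1 mm path length. Average of three scans, buffer baseline subtracted. Time constant 4 s, bandwidth 2 nm, scan rate 20 nm min−1.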

`Cc1cc(NC(=O)c2cc(-c3ccccc3O)no2)nn1CC(=O)N1CCOCC1` was tested, and the Activity (Homo sapiens [1]) was “inactive”, the Activity (Homo sapiens [2]) was “inactive” and the Activity (Homo sapiens [3]) was “inactive”. For the same compound, the Activity (Homo sapiens [4]) was “inactive”.
For `Cn1c(=O)c2cc(C(=O)NCCN3CCC(Cc4ccccc4)CC3)sc2c2ccccc21`, the Activity (HT-29 [5]) was 30%, the Activity (BJ [6]) was “Non-toxic” and the ΔTm (Homo sapiens [7]) was 11 °C. The Activity (HT-29 [8]) was “Dose-dependent effect”, the IC50 (HT-29 [8]; HT-29, 96 h) was 1 µM and the Activity (Homo sapiens [9]) was “Active”. The Activity (Homo sapiens [10]) was “Active”, the Activity (BJ [11]) was “<=50%” and the Activity (HeLa) was “Dose-dependent effect”. For the same compound, the IC50 (HeLa; 96 h) was 1 µM, the Activity (HT-29 [12]) was “tde” and the Activity (Homo sapiens [13]) was “Active”. The Activity (BJ [14]) was “Non-toxic”, the Activity (BJ [15]) was 60% and the Activity (HT-29 [16]) was 37%. The Activity (U2OS) was “Dose-dependent effect”, the IC50 (U2OS; 96 h) was 1 µM and the Activity (Homo sapiens [17]) was “Active”.
In the case of `COc1ccc(NC(=O)c2ccc(CN3CCC(Cc4ccccc4)CC3)cc2)cc1OC`, the Activity (Homo sapiens [7]) is reported as “inactive”, the Activity (Homo sapiens [9]) is reported as “inactive” and the Activity (Homo sapiens [1]) is reported as “inactive”. The Activity (Homo sapiens [2]) was “inactive”, the Activity (Homo sapiens [3]) was “inactive” and the Activity (BJ [14]) was “Non-toxic”. The Activity (Homo sapiens [4]) was “inactive” and the Activity (BJ [15]) was “Active”.
In the case of `Clc1ccc2[nH]c(-c3ccc(OCCCN4CCN(c5ccccc5)CC4)cc3)nc2c1`, the Activity (Homo sapiens [7]) is reported as “inactive”, the Activity (Homo sapiens [9]) is reported as “inactive” and the Activity (Homo sapiens [1]) is reported as “inactive”. For the same compound, the Activity (Homo sapiens [2]) was “inactive”, the Activity (Homo sapiens [3]) was “inactive” and the Activity (BJ [14]) was “Non-toxic”. The Activity (Homo sapiens [4]) was “inactive” and the Activity (BJ [15]) was “Active”.
